The source made the active and inactive calls. The calls are words filed in the database; no cut-off is given here.
Columns and labels:
RAW [1] = experiment: Inhibition of iNOS protein expression in LPS-stimulated mouse RAW 264.7 cells at 10 uM after 20 hrs by Western blot analysis; format: functional, cell-based
Procedure, shortened: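 Cells (1.5 × 10⁶ per 60-mm dish) given LPS (1 µg/mL) with or without compound for 20 h, then lysed. 20 µg lysate protein run on 8% SDS-PAGE, blotted to PVDF, probed for mouse iNOS and actin, ECL detection. iNOS band density normalized to actin; means ± SD of three densitometric analyses.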

RAW [2] = experiment: Inhibition of LPS-induced NO production in RAW 264.7 cells at 5 uM after 20 hrs; format: functional, cell-based; conditions: Mus musculus
Procedure, shortened: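 Cells plated in 10% FBS–DMEM for 24 h, then given 1% FBS medium with LPS (1 µg/mL) plus compound for 20 h. Accumulated nitrite assayed by Griess reaction (10 min, room temp), absorbance 570 nm, quantified by sodium nitrite calibration. Percent inhibition relative to LPS-only control, n = 3.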

RAW [3] = experiment: Inhibition of iNOS mRna expression in LPS-stimulated mouse RAW 264.7 cells at 10 uM after 6 hrs by RT-PCR analysis; format: functional, cell-based
Procedure, shortened: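 Cells (1.8 × 10⁶ per 60-mm dish) stimulated with LPS (1 µg/mL) with or without compound for 6 h, washed twice with PBS. Total RNA extracted with Trizol; iNOS and β-actin mRNA assessed by RT-PCR.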

RAW [4] = experiment: Inhibition of LPS-induced NO production in RAW 264.7 cells at 0.1 uM after 20 hrs; format: functional; conditions: Mus musculus

SMILES	inhibition at 5 µM (RAW [2])	other results
CNC(=S)Nc1ccc(OCCn2c3ccccc3c3ccccc32)cc1	80%	Activity (RAW [1]): Active; IC50 (RAW [2]): 0.73 µM; Activity (RAW [3]): Active
N=C(N)NN [PIMAGEDINE]		inhibition at 0.1 µM (RAW [4]): 85%
CC(C)NC(=O)Nc1ccc(OCCn2c3ccccc3c3ccccc32)cc1	15%	
CCNC(=O)Nc1ccc(OCCn2c3ccccc3c3ccccc32)cc1	30%	
NC(=O)N(CC1CC1)c1ccc(OCCn2c3ccccc3c3ccccc32)cc1	61%	IC50 (RAW [2]): 3.12 µM
CN(C(N)=O)c1ccc(OCCn2c3ccccc3c3ccccc32)cc1	8%	
O=C(Nc1ccccc1)Nc1ccc(OCCn2c3ccccc3c3ccccc32)cc1	28%	
O=C(O)CNC(=O)Nc1ccc(OCCn2c3ccccc3c3ccccc32)cc1	43%	
NC(=S)N(CC1CC1)c1ccc(OCCn2c3ccccc3c3ccccc32)cc1	34%	
CCN(C(N)=O)c1ccc(OCCn2c3ccccc3c3ccccc32)cc1	25%	
NC(=O)Nc1ccc(OCCn2c3ccccc3c3ccccc32)cc1	24%	
NC(=S)Nc1ccc(OCCn2c3ccccc3c3ccccc32)cc1	55%	IC50 (RAW [2]): 5.31 µM
O=C(O)CNC(=S)Nc1ccc(OCCn2c3ccccc3c3ccccc32)cc1	87%	IC50 (RAW [2]): 0.153 µM
CCOC(=O)CNC(=O)Nc1ccc(OCCn2c3ccccc3c3ccccc32)cc1	38%	
CCOC(=O)CNC(=S)Nc1ccc(OCCn2c3ccccc3c3ccccc32)cc1	41%	
CCNC(=S)Nc1ccc(OCCn2c3ccccc3c3ccccc32)cc1	90%	IC50 (RAW [2]): 0.901 µM
CCCNC(=O)Nc1ccc(OCCn2c3ccccc3c3ccccc32)cc1	14%	
CCN(C(N)=S)c1ccc(OCCn2c3ccccc3c3ccccc32)cc1	33%	
